Results on two molecules are retold here after ChEMBL document CHEMBL1122754, “Synthesis and evaluation of (17 alpha,20E)-21-[125I]iodo-19-norpregna-1,3,5(10),20-tetraene-3,17 -diol and (17 alpha,20E)-21-[125I]iodo-11 beta-methoxy-19-norpregna-1,3,5(10),20-tetraene-3,17-diol (17 alpha-(iodovinyl)estradiol derivatives) as high specific activity potential radiopharmaceuticals” (J Med Chem, 1984).

The subject of data set [1] is Rattus norvegicus. Nature of the data set: In vivo distribution of the drug in uterus was determined at 2 hr following injection of five microcurics of the radiolabeled [125 I] compound in rats. It counts as ADME, organism-based. A digest of the protocol: (§1)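 Immature female Sprague-Dawley rats (20–25 days old) given 3–5 μCi of the ¹²⁵I-radioligand into the femoral vein; killed by cervical dislocation at 1, 2 or 3 h. Uterus blotted free of blood, 10–30-mg samples weighed. Heparinized blood centrifuged, 20-μL plasma samples taken. Gamma counting, dpm by absolute counting method. Expressed as percent dose/gram tissue; uterus/plasma ratio from these values.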

For data set [2], the system named is Rattus norvegicus. As to the kind of experiment: In vivo distribution of the drug in uterus was determined at 3h following injection of five microcurics of the radiolabeled [125 I] compound in rats. It counts as ADME, organism-based. A digest of the protocol:
as §1

Data set [3] relates to Rattus norvegicus. As to the kind of experiment: In vivo distribution of the drug in uterus/plasma was determined at 1 hr following injection of five microcurics of the radiolabeled [125 I] compound in rats. It is filed as ADME, organism-based. A digest of the protocol:
as §1

In data set [4] the test system is Rattus norvegicus. As to the kind of experiment: In vivo distribution of the drug in uterus/plasma was determined at 2 hr following injection of five microcurics of the radiolabeled [125 I] compound in rats. It counts as ADME, organism-based. A digest of the protocol:
as §1

The test system of data set [5] is Rattus norvegicus. Nature of the data set: (§2) In vivo distribution of the drug in uterus/plasma was determined at 3h following injection of five microcurics of the radiolabeled [125 I] compound in rats. It is filed as ADME, organism-based. As to conditions: other tissue. A digest of the protocol:
as §1

The subject of data set [6] is Rattus norvegicus. Nature of the data set: In vivo distribution of the drug in plasma was determined at 1 hr following injection of five microcurics of the radiolabeled [125 I] compound in rats. It counts as ADME, organism-based. A digest of the protocol: as §1
Data set [7] deals with Rattus norvegicus. Nature of the data set: In vivo distribution of the drug in plasma was determined at 2 hr following injection of five microcurics of the radiolabeled [125 I] compound in rats. It is filed as ADME, organism-based. A digest of the protocol:
as §1

Data set [8] has as its system Rattus norvegicus. As to the kind of experiment: In vivo distribution of the drug in plasma was determined at 3h following injection of five microcurics of the radiolabeled [125 I] compound in rats. It is filed as ADME, organism-based. A digest of the protocol:
as §1

Data set [9] relates to Rattus norvegicus. Nature of the data set: In vivo distribution of the drug in uterus was determined at 1 hr following injection of five microcurics of the radiolabeled [125 I] compound in rats. It is filed as ADME, organism-based. The method in brief:
as §1

Data set [10] is filed under the species Rattus norvegicus. Nature of the data set: Specific activity and expressed as Ci/mmol. It is filed as functional.
Data set [11] deals with Rattus norvegicus. The description is as §2. It counts as ADME, organism-based. As to conditions: other tissue. The method in brief:
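Female Sprague-Dawley rats aged 20–25 days received 3–5 µCi of the [125I] radioligand via the femoral vein and were killed by cervical dislocation at 1, 2 and 3 h. Uterus was blotted free of blood, and 10–30 mg samples were weighed. Heparinized blood was centrifuged, and 20 µL plasma samples were taken. Samples were gamma-counted, with dpm found by absolute counting. Values are % dose/g, and the uterus/plasma ratio was derived from them.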
This is another data set of the same source.

Data set [12] relates to Rattus norvegicus. Nature of the data set: In vivo effect when coinjected with estradiol (50 ug) in immature rat liver (after 1 hr). It is filed as functional.
Data set [13] concerns Rattus norvegicus. Nature of the data set: In vivo effect when coinjected with estradiol (50 ug) in immature rat muscle (after 1 hr). It is filed as functional, Muscle tissue.
Data set [14] has as its system Rattus norvegicus. As to the kind of experiment: In vivo effect when coinjected with estradiol (50 ug) in immature rat plasma (after 1 hr). It counts as functional.
Data set [15] has as its system Rattus norvegicus. Nature of the data set: In vivo effect when coinjected with estradiol (50 ug) in immature rat uterus (after 1 hr). It is filed as functional.

Where “and” joins values, the source holds several entries; their conditions need not be identical. Equal values may be shown once.

Turning to `C[C@]12CC[C@@H]3c4ccc(O)cc4CC[C@H]3[C@@H]1CC[C@@]2(O)/C=C/[125I]`, the Distribution with Rattus norvegicus [1] is 0.96%; in the data set on Rattus norvegicus [2] it was 1.1%; in the data set with Rattus norvegicus [6] it was 1.09%; in the data set with Rattus norvegicus [7], 0.192%; with Rattus norvegicus [8] it was 0.113%; in the data set on Rattus norvegicus [9], 5.89%. In addition, the results for the uterus/plasma ratio with Rattus norvegicus [3], in the data set on Rattus norvegicus [4] and in the data set on Rattus norvegicus [5] were 5.5, 5 and 9.7, respectively. Moreover, in the data set filed under Rattus norvegicus [10], the Specific activity was 2200 Ci mM-1 and 2152 Ci mM-1.
Turning to `CO[C@H]1C[C@@]2(C)[C@@H](CC[C@@]2(O)/C=C/[125I])[C@@H]2CCc3cc(O)ccc3[C@H]21`, the Distribution was 17.2% with Rattus norvegicus [1]; 15.9% in the data set with Rattus norvegicus [2]; 0.28% in the data set with Rattus norvegicus [6]; 0.25% with Rattus norvegicus [7]; 0.24% in the data set on Rattus norvegicus [8]; 8.18% with Rattus norvegicus [9]. For the same molecule, the values for the uterus/plasma ratio in the data set with Rattus norvegicus [3], in the data set on Rattus norvegicus [4] and in the data set on Rattus norvegicus [11] were 29, 68.3 and 66.3, respectively. Moreover, the Dose in the data set with Rattus norvegicus [12] was found to be 4.52%; in the data set with Rattus norvegicus [13], 1.29%; in the data set with Rattus norvegicus [14], 0.34%; in the data set with Rattus norvegicus [15], 1.25%.
